In assay [1] the test system is NIH3T3. In words: Inhibition of PKB phosphorylation at Ser473 residue in mouse NIH3T3 cells at 800 nM under serum starved condition. The assay is classed as cell-based. A digest of the protocol: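 NIH3T3 cells, 200,000 per well, grown in DMEM/10% donor calf serum, then held 18 h in 0.1% DCS. Pretreated 15 min with vehicle (DMSO), 800 nM inhibitor, 20 nM rapamycin or 10 μM LY294002, then left unstimulated or stimulated 15 min with 10% DCS. Lysates run on 10% SDS-PAGE, PVDF immunoblot with specific antibodies.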

Assay [2] can be described thus: Selectivity ratio of IC50 for GST-tagged Ptdlns3p P110alpha (unknown origin) to IC50 for Saccharomyces cerevisiae GST-tagged PIKfyve.
Assay [3] deals with NIH3T3. Briefly: Induction of EGF localization in mouse NIH3T3 cells at 800 nM preincubated for 2 hrs followed by EGF stimulation and measured after 60 mins. The format is functional, cell-based. The settings on record: time 3.0 hrs.
Assay [4] has as its system COS-7. In words: Induction of swollen vesicle phenotype in african green monkey COS-7 cells at 800 nM incubated for 120 mins by time-lapse analysis. The assay is classed as functional, cell-based. The settings on record: Chlorocebus aethiops.
The test system of a further assay is MCF-10A. In words: Induction of swollen vesicle phenotype in human MCF-10A cells at 800 nM incubated for 120 mins by time-lapse analysis. The format is functional, cell-based.
Assay [5] in a line: Effect on PtdIns(4,5)P2 production in [32p]pi labelled serum stimulated mouse NIH3T3 cells at 800 nM (reference value: 487335 +/- 641). The format is functional. Summed up: (§1)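 Sub-confluent NIH3T3 cells in 6 cm dishes, moved to phosphate-free medium and labelled with 0.3 mCi/ml 32Pi for 1 h, then treated with or without inhibitor for 20 min. Lysis in ice-cold 1 M HCl, scraping, lipid extraction and HPLC analysis of labelled phosphoinositides.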

For the next assay, the system named is MDCK. Briefly: Induction of swollen vesicle phenotype in MDCK cells at 800 nM incubated for 120 mins by time-lapse analysis. The format is functional, cell-based. The conditions noted are these: Canis lupus familiaris.
Assay [6] deals with NIH3T3. In words: Induction of cell division in mouse NIH3T3 cells at 800 nM. The format is functional, cell-based.
Assay [7] is described as follows: Effect on PtdIns(3,4)P2 production in [32p]pi labelled serum stimulated mouse NIH3T3 cells at 800 nM (reference value: 1366 +/- 44). The assay is classed as functional. Summed up: as §1
In assay [8] the test system is NIH3T3. In words: Induction of swollen vesicle phenotype in mouse NIH3T3 cells incubated for 120 mins by time-lapse analysis. The format is functional, cell-based. The settings on record: NIH3T3, 2 h. A digest of the protocol: (§2)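 Live imaging of NIH3T3 cells on glass-bottom dishes in phenol red-free DMEM/10% DCS at 37°C, 10% CO2. Cells given 800 nM compound and phase imaged for 120 min, frames every 10 s. Then washed, placed in drug-free medium and filmed a further 130 min.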

The subject of the next assay is MEF. In words: Induction of swollen vesicle phenotype in MEF cells at 800 nM incubated for 120 mins by time-lapse analysis. The format is functional, cell-based. The conditions noted are these: Mus musculus.
Assay [9] can be described thus: Effect on PtdIns4P production in [32p]pi labelled serum stimulated mouse NIH3T3 cells at 800 nM (reference value: 212147 +/- 5485). The format is functional. Summed up: as §1
Assay [10] is described as follows: Inhibition of mouse type 1 alpha PtdInsP.
In assay [11] the test system is NIH3T3. Briefly: Induction of EEA1 localization in lumenal vesicles of mouse NIH3T3 cells at 800 nM incubated for 2 hrs. The assay is classed as functional, cell-based. Summed up: (§3)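 NIH3T3 cells on coverslips, untreated or given 800 nM compound for 2 h. Fixed in 4% paraformaldehyde, permeabilized in 0.2% Triton X-100, blocked in 2% BSA, then anti-EEA1 staining. Confocal single 0.4 μm optical sections, with phase image merged onto the fluorescence image.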

For assay [12], the system named is NIH3T3. Briefly: Induction of swollen vesicle phenotype in mouse NIH3T3 cells at 800 nM incubated for 120 mins by time-lapse analysis. The assay is classed as functional, cell-based. Summed up: as §2
Assay [13] can be described thus: Inhibition of Saccharomyces cerevisiae GST-tagged PIKfyve.
The target in assay [14] is 1-phosphatidylinositol 3-phosphate 5-kinase FAB1 (Saccharomyces cerevisiae (strain ATCC 204508 / S288c) (Baker's yeast), UniProt P34756). In words: Inhibition of Saccharomyces cerevisiae GST-tagged Fab1 incubated for 15 mins in presence of ATP.
Sequence of 1-phosphatidylinositol 3-phosphate 5-kinase FAB1 (P34756 whole entry): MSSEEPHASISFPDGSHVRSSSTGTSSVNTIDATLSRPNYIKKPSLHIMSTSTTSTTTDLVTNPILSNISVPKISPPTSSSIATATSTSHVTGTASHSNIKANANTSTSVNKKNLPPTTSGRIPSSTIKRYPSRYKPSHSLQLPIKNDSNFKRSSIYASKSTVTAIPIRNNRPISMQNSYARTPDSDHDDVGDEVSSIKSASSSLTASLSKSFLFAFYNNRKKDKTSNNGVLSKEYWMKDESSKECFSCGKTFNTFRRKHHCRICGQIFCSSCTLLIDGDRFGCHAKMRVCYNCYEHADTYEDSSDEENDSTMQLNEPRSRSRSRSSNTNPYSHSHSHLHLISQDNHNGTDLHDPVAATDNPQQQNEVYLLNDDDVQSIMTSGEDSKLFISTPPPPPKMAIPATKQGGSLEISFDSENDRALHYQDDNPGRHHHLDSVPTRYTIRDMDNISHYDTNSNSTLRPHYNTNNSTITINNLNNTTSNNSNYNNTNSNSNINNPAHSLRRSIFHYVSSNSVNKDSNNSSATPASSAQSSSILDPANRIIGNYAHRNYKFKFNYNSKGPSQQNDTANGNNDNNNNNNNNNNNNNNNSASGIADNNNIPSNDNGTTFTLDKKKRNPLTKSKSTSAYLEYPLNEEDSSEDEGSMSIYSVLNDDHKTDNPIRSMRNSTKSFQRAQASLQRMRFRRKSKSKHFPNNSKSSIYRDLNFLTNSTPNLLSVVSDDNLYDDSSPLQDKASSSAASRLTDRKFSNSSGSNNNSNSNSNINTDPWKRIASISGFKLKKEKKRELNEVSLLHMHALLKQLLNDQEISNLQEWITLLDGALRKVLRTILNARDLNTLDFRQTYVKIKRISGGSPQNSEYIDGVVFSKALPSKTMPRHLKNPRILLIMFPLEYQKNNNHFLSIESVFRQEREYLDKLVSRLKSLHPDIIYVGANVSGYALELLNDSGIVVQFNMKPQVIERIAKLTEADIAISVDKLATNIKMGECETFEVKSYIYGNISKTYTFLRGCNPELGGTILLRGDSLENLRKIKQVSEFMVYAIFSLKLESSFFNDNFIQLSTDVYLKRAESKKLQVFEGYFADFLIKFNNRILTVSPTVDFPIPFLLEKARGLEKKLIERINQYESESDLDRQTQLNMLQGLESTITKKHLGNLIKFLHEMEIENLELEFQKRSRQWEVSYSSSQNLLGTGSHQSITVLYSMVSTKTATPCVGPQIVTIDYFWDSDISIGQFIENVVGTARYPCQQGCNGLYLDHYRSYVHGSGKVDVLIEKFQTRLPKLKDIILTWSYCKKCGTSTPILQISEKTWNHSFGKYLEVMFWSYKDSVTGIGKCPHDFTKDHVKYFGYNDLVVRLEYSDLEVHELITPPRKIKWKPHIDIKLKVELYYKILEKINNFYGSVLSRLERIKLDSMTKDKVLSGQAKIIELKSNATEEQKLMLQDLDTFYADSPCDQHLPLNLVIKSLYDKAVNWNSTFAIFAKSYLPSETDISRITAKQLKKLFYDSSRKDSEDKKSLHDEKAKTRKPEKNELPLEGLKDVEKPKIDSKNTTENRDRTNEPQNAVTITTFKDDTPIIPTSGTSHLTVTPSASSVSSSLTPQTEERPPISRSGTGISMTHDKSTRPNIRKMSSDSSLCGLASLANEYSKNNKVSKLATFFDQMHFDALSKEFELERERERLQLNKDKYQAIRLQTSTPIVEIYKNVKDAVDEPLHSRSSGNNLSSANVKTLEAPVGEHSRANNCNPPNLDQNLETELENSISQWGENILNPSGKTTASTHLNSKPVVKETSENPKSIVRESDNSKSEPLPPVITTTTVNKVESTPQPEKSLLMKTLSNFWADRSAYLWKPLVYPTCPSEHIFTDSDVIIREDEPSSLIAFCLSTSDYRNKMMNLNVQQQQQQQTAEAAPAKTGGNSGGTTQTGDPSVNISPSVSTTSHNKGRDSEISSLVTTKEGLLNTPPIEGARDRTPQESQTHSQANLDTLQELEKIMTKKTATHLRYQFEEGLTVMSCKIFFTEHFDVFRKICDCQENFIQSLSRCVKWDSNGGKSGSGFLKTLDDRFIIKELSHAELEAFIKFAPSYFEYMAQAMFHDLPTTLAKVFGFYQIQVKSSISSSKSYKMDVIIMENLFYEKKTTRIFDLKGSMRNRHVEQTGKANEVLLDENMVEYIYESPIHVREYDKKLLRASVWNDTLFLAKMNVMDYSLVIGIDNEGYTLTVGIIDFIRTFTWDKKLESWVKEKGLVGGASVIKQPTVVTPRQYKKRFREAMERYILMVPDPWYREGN
Assay [15] deals with NIH3T3. Briefly: Induction of EEA1 localization in vesicular structures of mouse NIH3T3 cells at 800 nM incubated for 2 hrs. The format is functional, cell-based. A digest of the protocol:
as §3

Assay [16] relates to NIH3T3. Briefly: Reversal of swollen vesicle phenotype in mouse NIH3T3 cells expressing Fab1 assessed as reduction in size of swollen vesicles at 800 nM incubated for 2 hrs by phase contrast microscopic analysis. The format is functional, cell-based.
In assay [17] the target is Phosphatidylinositol 4,5-bisphosphate 3-kinase catalytic subunit alpha isoform (Homo sapiens, UniProt P42336). Briefly: Inhibition of GST-tagged Ptdlns3p P110alpha (unknown origin) expressed in baculovirus infected insect cells incubated for 15 mins in presence of ATP.
Sequence of Phosphatidylinositol 4,5-bisphosphate 3-kinase catalytic subunit alpha isoform (P42336 whole entry, canonical isoform): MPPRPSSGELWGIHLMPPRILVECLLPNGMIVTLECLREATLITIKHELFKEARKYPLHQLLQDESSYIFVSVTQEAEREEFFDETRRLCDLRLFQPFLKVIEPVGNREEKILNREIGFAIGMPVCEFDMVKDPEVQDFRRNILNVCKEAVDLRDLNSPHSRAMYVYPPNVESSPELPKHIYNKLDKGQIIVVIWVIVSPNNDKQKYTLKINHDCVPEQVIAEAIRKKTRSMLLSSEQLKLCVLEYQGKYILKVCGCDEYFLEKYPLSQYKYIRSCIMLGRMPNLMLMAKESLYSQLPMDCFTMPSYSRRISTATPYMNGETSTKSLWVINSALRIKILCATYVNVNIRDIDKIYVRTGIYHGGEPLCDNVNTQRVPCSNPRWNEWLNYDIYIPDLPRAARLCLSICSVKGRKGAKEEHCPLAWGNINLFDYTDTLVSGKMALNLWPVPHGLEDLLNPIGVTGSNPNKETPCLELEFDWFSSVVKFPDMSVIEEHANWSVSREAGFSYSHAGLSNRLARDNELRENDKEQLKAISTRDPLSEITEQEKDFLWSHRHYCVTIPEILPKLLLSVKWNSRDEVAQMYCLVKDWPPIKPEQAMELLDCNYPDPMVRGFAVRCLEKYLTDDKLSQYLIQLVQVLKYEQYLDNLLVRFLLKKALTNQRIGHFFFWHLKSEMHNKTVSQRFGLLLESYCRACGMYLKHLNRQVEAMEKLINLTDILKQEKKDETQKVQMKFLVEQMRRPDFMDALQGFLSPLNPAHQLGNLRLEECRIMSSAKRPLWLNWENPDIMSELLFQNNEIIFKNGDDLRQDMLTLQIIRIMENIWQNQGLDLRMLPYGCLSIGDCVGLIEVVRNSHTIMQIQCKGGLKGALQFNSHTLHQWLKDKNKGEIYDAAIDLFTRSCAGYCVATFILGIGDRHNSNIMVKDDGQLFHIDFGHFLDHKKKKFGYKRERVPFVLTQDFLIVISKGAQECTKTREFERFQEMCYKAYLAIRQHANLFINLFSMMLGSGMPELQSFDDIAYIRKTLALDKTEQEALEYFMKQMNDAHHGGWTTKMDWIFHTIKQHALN
For assay [18], the system named is NIH3T3. In words: Inhibition of autophagy in mouse NIH3T3 cells transfected with GFP-tagged LC3 assessed as accumulation of LC3 in enlarged vesicles at 800 nM after 2 hrs. The assay is classed as functional, cell-based. Summed up:
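NIH3T3 cells transfected with GFP-LC3 (Lipofectamine 2000), examined 48 h post-transfection. Left untreated or treated 2 h with 800 nM compound, fixed in 4% paraformaldehyde, and GFP, phase and overlay images taken by confocal microscopy as 0.4 μm optical sections.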

A short description of assay [19]: Effect on PtdIns(3,5)P2 production in [32p]pi labelled serum stimulated mouse NIH3T3 cells at 800 nM (reference value: 2219 +/- 71). The assay is classed as functional. A digest of the protocol:
as §1

For assay [20], the system named is COS-7. In words: Induction of EGF localization in african green monkey COS7 cells at 800 nM preincubated for 2 hrs followed by EGF stimulation and measured after 60 mins. The assay is classed as functional, cell-based. The settings on record: Chlorocebus aethiops, time 3.0 hrs.
Assay [21] has as its system NIH3T3. In words: Inhibition of cell growth in mouse NIH3T3 cells after 7 days. The assay is classed as functional. The conditions noted are these: time 7 day.
The species named for a further assay is Homo sapiens. Briefly: Inhibition of type 2 gamma PtdInsP (unknown origin) at 10 uM relative to control.
A short description of assay [22]: Effect on PtdIns3P production in [32p]pi labelled serum stimulated mouse NIH3T3 cells at 800 nM (reference value: 7685 +/- 307). The format is functional. A digest of the protocol:
as §1

The test system of assay [23] is NIH3T3. In words: Induction of CI-MPR localization in perinuclear vesicle of mouse NIH-3T3 at 800 nM incubated for 2 hrs. The assay is classed as functional, cell-based.
Assay [24] relates to NIH3T3. Briefly: Reversal of swollen vesicle phenotype in mouse NIH3T3 cells expressing Fab1 assessed as reduction in number of swollen vesicles at 800 nM incubated for 2 hrs by phase contrast microscopic analysis. The assay is classed as functional. Details: scale not given: the % may be the effect or the level left.
Assay [25] has as its system NIH3T3. The conditions noted are these: Mus musculus, dose 800.0 nM.

Active and inactive are the calls of the source. No cut-off for these calls is given here.

With `Nc1ccc(C(=O)Nc2cccc(-c3nc(N4CCOCC4)c4oc5ncccc5c4n3)c2)cn1`, the inhibition result in the assay on NIH3T3 [1] and in the assay filed under Homo sapiens was “inactive” in each case. In assay [2], the Ratio IC50 was 100. Moreover, the result in the assay with NIH3T3 [3], with COS-7 [4], in the assay on MCF-10A, in the assay with MDCK, in the assay on MEF and in the assay on NIH3T3 [11] was Active. In addition, the result in the assay on NIH3T3 [12], in the assay with NIH3T3 [15], with NIH3T3 [16], with NIH3T3 [18], with COS-7 [20] and with NIH3T3 [23] was Active. For the same compound, the Activity was found to be 393289 in assay [5]; 1319 in assay [7]; 194539 in [9]; 465 in assay [19]; 7476 in assay [22]; 50% with NIH3T3 [24]. For the same compound, the outcome in the assay with NIH3T3 [6] was inactive. In the assay with NIH3T3 [8], this compound displayed an EC50 of 400 nM. Also, the IC50 in assay [10] is over 2000 nM; in assay [13] it was 33 nM; in [14], over 5000 nM; in [17] it was 3300 nM. The “inhibition (INH)” value in the assay on NIH3T3 [21] was 25%.

For `Oc1cccc(-c2nc(N3CCOCC3)c3oc4ncccc4c3n2)c1` [PI-103], the inhibition result in the assay with NIH3T3 [25] is “Active”. The IC50 in assay [14] is over 10000 nM.

The values are drawn from ChEMBL document CHEMBL5647682, “A selective PIKfyve inhibitor blocks PtdIns(3,5)P(2) production and disrupts endomembrane transport and retroviral budding” (EMBO Rep, 2008).
